Data as given in ChEMBL document CHEMBL5653622 (Oncotarget, 2016).
Active and inactive are the calls of the source. The calls are words filed in the database; no cut-off is given here.

Tests used:
[1] = Toxicity in CRTac:Ncr-Fox1 mouse xenografted with human SW620 cells assessed as body weight at 100 mg/kg, iv administered for 9 days relative to control; format: organism-based, SW-620; conditions: in vivo, 216 h, time 9 day
[2] = test system: Mus musculus; assay: In vivo inhibition of CHK1 in CRTac:Ncr-Fox1 mouse xenografted with human HT-29 cells assessed as increased phosphorylation of CHK1 on S317 at 100 mg/kg, iv administered for 24 hrs by Western blotting analysis; format: functional, organism-based
Procedure, shortened: (§1)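 HT29 s.c. xenografts in female athymic nude mice. Single gemcitabine dose 100mg/kg i.v. on day 0, then one inhibitor dose 50 or 100mg/kg p.o. (DPTW vehicle) 24h later. Tumors taken 24h after the last dose, western blotted, and signals quantified by normalizing to GAPDH.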

[3] = test system: Calu-6; assay: Antitumor activity against human Calu-6 cells xenografted in CRTac:Ncr-Fox1 mouse assessed as tumor growth delay time at 100 mg/kg, iv in presence of carboplatin (reference value: 6.4 +/- 2.5 days); format: functional
[4] = test system: HT-29; assay: Induction of cell cycle arrest in human HT-29 cells assessed as phosphorylation of CDK1 on pY15 at 200 nM by Western blotting analysis; format: functional, cell-based
Procedure, shortened: (§2)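 HT29 colon cells treated with gemcitabine with or without inhibitor. Protein expression was read by western blotting with 50μg protein per lane.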

[5] = test system: HT-29; assay: Antitumor activity against human HT-29 cells xenografted in CRTac:Ncr-Fox1 mouse assessed as tumor growth delay at 100 mg/kg, iv (reference value: 7.2 +/- 1.8 days); format: functional
[6] = test system: HT-29; assay: Antitumor activity against human HT-29 cells xenografted in CRTac:Ncr-Fox1 mouse assessed as tumor growth delay at 100 mg/kg, iv (reference value: 8.4 +/- 1.6 days); format: functional
[7] = test system: Mus musculus; assay: Effect on CHK1 in CRTac:Ncr-Fox1 athymic mouse xenografted with human Calu-6 cells assessed as phosphorylation of CHK1 at S317 at 100 mg/kg, iv in presence of carboplatin by Western blotting analysis; format: functional, organism-based
Procedure, shortened: (§3)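 Female CRTac:Ncr-Fox1(nu) athymic mice carried s.c. Calu6 xenografts. Tumors were taken 6h after the last inhibitor dose, lysed in CHAPS buffer, and immunoblotted with GAPDH as loading control.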

[8] = test system: HT-29; assay: Antitumor activity against human HT-29 cells xenografted in CRTac:Ncr-Fox1 mouse assessed as tumor growth delay at 100 mg/kg, iv (reference value: […] +/- 5.2 days); format: functional
[9] = Toxicity in CRTac:Ncr-Fox1 mouse xenografted with human HT-29 cells assessed as body weight at 200 mg/kg, iv administered for 16 days relative to control; format: organism-based; conditions: in vivo, 384 h, time 16 day
[10] = test system: HT-29; assay: Cytotoxicity against human HT-29 cells assessed as phosphorylation of CHK1 on S296 at 200 nM by Western blotting analysis; format: functional, cell-based; procedure, shortened: as §2
[11] = test system: HT-29; assay: Cytotoxicity against human HT-29 cells assessed as phosphorylation of CHK1 on S317 at 200 nM by Western blotting analysis; format: functional, cell-based; procedure, shortened: as §2
[12] = test system: Mus musculus; assay: In vivo inhibition of CHK1 in CRTac:Ncr-Fox1 mouse xenografted with human HT-29 cells assessed as increased phosphorylation of CHK1 on S296 at 100 mg/kg, iv administered for 24 hrs by Western blotting analysis; format: functional, organism-based; procedure, shortened: as §1
[13] = test system: Mus musculus; assay: In vivo inhibition of CHK1 in CRTac:Ncr-Fox1 mouse xenografted with human HT-29 cells assessed as increased phosphorylation of CDK1 on Y15 at 100 mg/kg, iv administered for 24 hrs by Western blotting analysis; format: functional, organism-based; procedure, shortened: as §1
[14] = test system: HT-29; assay: Cytotoxicity against human HT-29 cells assessed as phosphorylation of CHK1 on S345 at 200 nM by Western blotting analysis; format: functional, cell-based; procedure, shortened: as §2
[15] = test system: HT-29; assay: Cytotoxicity against human HT-29 cells assessed as phosphorylation of CHK1 on S280 at 200 nM by Western blotting analysis; format: functional, cell-based; procedure, shortened: as §2
[16] = test system: Mus musculus; assay: Effect on CHK1 in CRTac:Ncr-Fox1 athymic mouse xenografted with human Calu-6 cells assessed as phosphorylation of CHK1 at S296 at 100 mg/kg, iv in presence of carboplatin by Western blotting analysis; format: functional, organism-based; procedure, shortened: as §3
[17] = test system: Mus musculus; assay: Effect on CHK1 in CRTac:Ncr-Fox1 athymic mouse xenografted with human Calu-6 cells assessed as phosphorylation of CHK1 at S345 at 100 mg/kg, iv in presence of carboplatin by Western blotting analysis; format: functional, organism-based; procedure, shortened: as §3

Q: Which results are given for `Nc1ccn([C@@H]2O[C@H](CO)[C@@H](O)C2(F)F)c(=O)n1` [GEMCITABINE]?
A: residual activity [1]: 95.7%; Activity [2]: Active; Time [3]: 0.7 days; Activity [4]: Active; Time [5]: 2.9 days; Time [6]: 2.6 days; Activity [7]: Active; Time [8]: 0.3 days; residual activity [9]: 94.2%; Activity [10]: Active; Activity [11]: Active; Activity [12]: Active; Activity [13]: Active; Activity [14]: Active; Activity [15]: Active; Activity [16]: Active; Activity [17]: Active
